Assay outcomes from PubChem.
An excerpt weighted towards active compounds, which were near 3% of everything screened.
Casp6 inh – caspase-6 (human) enzyme inhibition. P55212. purified caspase-6, Z-VEID-R110 cleavage fluorescence. inhibition, % at 12.5 µM. 0.53% of 350,000 active. AID 686996;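 active = mean inhibition across replicates at least about 35%, with every replicate also reaching that limit, limit read from the data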;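 note: 0% = median of neutral control wells and 100% = no fluorescence left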
Target sequence (P55212 24-179 limits assumed): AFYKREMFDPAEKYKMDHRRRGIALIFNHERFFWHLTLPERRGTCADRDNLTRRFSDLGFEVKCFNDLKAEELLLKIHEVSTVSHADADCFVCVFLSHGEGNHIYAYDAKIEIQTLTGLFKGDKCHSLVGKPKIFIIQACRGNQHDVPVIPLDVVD
Target sequence (P55212 194-293 limits assumed): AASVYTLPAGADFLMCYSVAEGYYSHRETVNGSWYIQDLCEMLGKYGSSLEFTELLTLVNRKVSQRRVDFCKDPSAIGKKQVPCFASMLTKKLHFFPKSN
NSD2 HMT inh – blocks human histone methyltransferase NSD2 | O96028 | NSD2 peptide methylation, AlphaScreen, 120 min | inhibition, % at 12.5 µM | 0.54% of 310,000 active; in the data active = inhibition above about 50%
XiGFP reactiv – activators of X-chromosome reactivation in mouse fibroblasts | 0.055% of 360,000 active | XiGFP mouse fibroblasts, % GFP-positive cells imaging, 3 d; cells co-treated with 5-aza-dC sensitizer; scaled so ellipticine positive control = 100% | activation, % at 7.58 µM;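 active = mean normalized replicate activation at least 10% and every replicate at or above 10%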;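 note: 0% = median of on-plate neutral control wells and 100% = ellipticine 6 µM median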
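Material: XiGFP fibroblasts, SV40-immortalized; Buffer or medium: DMEM containing 5-aza-dC; Compound dosing: single point; Times: 3 days compound exposure.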
Wnt bcat act – Wnt/beta-catenin pathway activation | Wnt/beta-catenin reporter cell assay, activator, plate reader | activation, % at 9.35 µM | 1.2% of 300,000 active; in the data active = activation above about 30%, passing the limit was not always enough;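 note: 0% = neutral control wells and 100% = positive control wells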
esBAF inh – SWI/SNF esBAF complex inhibition; mouse ES cells, Bmi1-luciferase knock-in reporter, 24 h; 100% = twice the neutral-well signal; reporter increase, % at 12.5 µM; 2% of 350,000 active; in the data active = activation above about 40%;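 note: 0% = median of the plate's neutral control wells and 100% = double that signal; a rise in the Bmi1 reporter signal indicates esBAF inhibition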
MITF act – increases MITF-driven TRPM1 promoter luciferase signal; activation, % at 12.5 µM; 0.75% of 300,000 active; SK-MEL-5 TRPM1-promoter luciferase, 24 h; % of positive control, neutral wells = 0;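 active = mean activation of at least 80% with every replicate also reaching 80%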;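 note: 0% = neutral control wells and 100% = parthenolide positive control wells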
* marks the source's active call; other numbers are inactive results.

`C[C@H](O)C#Cc1ccc2c(c1)O[C@@H](CN(C)C(=O)C1CC1)[C@H](C)CN([C@@H](C)CO)S2(=O)=O` gave Casp6 inh 0.7, XiGFP reactiv 0.0 and esBAF inh 0.9.
For O=C1c2ccccc2NC(c2ccc(-c3ccccc3F)o2)N1O (centres undefined) the results were Casp6 inh 3.6, XiGFP reactiv 0.1, Wnt bcat act inconclusive, esBAF inh 31.9 and MITF act inconclusive.
COc1ccc2nc(C)cc(NCc3ccc(F)cc3)c2c1 was read as Casp6 inh -0.7, NSD2 HMT inh -0.7, XiGFP reactiv 97.4*, Wnt bcat act -8.4 and MITF act 8.9.
`Cc1ccc(OC(=O)N2CCOCC2)cc1` gave NSD2 HMT inh 8.7, Wnt bcat act 9.9 and esBAF inh 21.6.
`CCOc1ccccc1NC(=O)CCS(=O)(=O)c1ccc(Br)cc1` gave Casp6 inh 70.6*, NSD2 HMT inh -2.1, XiGFP reactiv 0.3, Wnt bcat act 1.1 and esBAF inh -2.6.
Screening Cc1ccc(-c2ccc3c(c2)O[C@H](CN(C)Cc2cccnc2)[C@@H](C)CN([C@@H](C)CO)S3(=O)=O)cc1 returned Casp6 inh -0.1, XiGFP reactiv -1.2 and esBAF inh -1.9.
Screening COc1cc(/C=N/Nc2ccc(C(=O)O)cc2)ccc1O returned Casp6 inh 38.7*, XiGFP reactiv -0.1, Wnt bcat act 7.2 and MITF act -15.9.
`Cc1cccc(N2C(=O)Cc3ccccc3C2=O)c1` gave Casp6 inh 48.0*, NSD2 HMT inh 3.9, XiGFP reactiv 0.3, Wnt bcat act -1.3, esBAF inh -0.1 and MITF act -3.7.
Cc1ccc(-c2cc(-c3cccc(F)c3)n[nH]2)c(O)c1 was read as NSD2 HMT inh 3.9, esBAF inh 55.7* and MITF act 49.4.
Screening COc1ccc(S(=O)(=O)N(C)C[C@H]2Oc3ccc(NC(=O)NC(C)C)cc3C(=O)N([C@@H](C)CO)C[C@H]2C)cc1 returned XiGFP reactiv 0.2 and esBAF inh -6.0.
For COc1ccc(OC)c2c1sc(=NC(=O)c1ccco1)n2C the results were Casp6 inh -3.9, XiGFP reactiv 0.0, Wnt bcat act 0.6, esBAF inh 7.7 and MITF act -5.6.
Cc1cc(N2CCOCC2)ccc1/C=C1\SC(=O)N(C(C)C)C1=O was read as Wnt bcat act -3.6, esBAF inh 2.1 and MITF act 59.1.
CCN(CC)CCn1c(SCC(=O)NCCC2=CCCCC2)nc2c(sc3ccccc32)c1=O was read as Casp6 inh 7.3, NSD2 HMT inh -0.5, XiGFP reactiv 0.1, Wnt bcat act 1.7 and MITF act -14.0.
Screening Cc1ccc(SCc2c(C#N)c3ccccc3n2C)cc1 returned NSD2 HMT inh -2.2, Wnt bcat act -1.1 and esBAF inh 6.1.
Screening NS(=O)(=O)c1ccc2nc(NC(=O)CS(=O)(=O)c3ccccc3)sc2c1 returned Casp6 inh 3.4, NSD2 HMT inh 4.9, XiGFP reactiv -0.1, Wnt bcat act -2.1, esBAF inh 1.3 and MITF act 15.9.
O=C(NNc1nc2ccccc2s1)Nc1ccccc1 was read as Casp6 inh 1.1, NSD2 HMT inh 9.1, XiGFP reactiv 7.6, Wnt bcat act 17.5 and MITF act 79.5.
For COc1ccc(NC(=O)N(C)C[C@H]2Oc3ccc(NC(=O)CCCCCC(=O)Nc4ccccc4N)cc3C(=O)N([C@@H](C)CO)C[C@@H]2C)cc1 the results were Casp6 inh 1.0 and XiGFP reactiv 0.4.
`CSc1cccc(NC(=O)c2cccc3cccnc23)c1` gave Casp6 inh -0.2, NSD2 HMT inh -4.4, XiGFP reactiv 0.0, Wnt bcat act 11.9, esBAF inh 48.1* and MITF act 44.1.
CCC[C@@H](CN1CCC[C@H]1CN1C(N)=NC[C@H]1CC(C)C)N1C[C@@H](Cc2ccccc2)N(CCc2ccc(Cl)c(Cl)c2)C1=N was read as Casp6 inh 36.0*, XiGFP reactiv 0.2, Wnt bcat act -1.5, esBAF inh -4.5 and MITF act 11.6.
Screening COc1ccc(S(=O)(=O)N2CCOC23CCN(S(=O)(=O)c2ccc(C)cc2)CC3)cc1 returned Casp6 inh 52.1*, NSD2 HMT inh -5.5, XiGFP reactiv 0.1, Wnt bcat act -0.4 and MITF act -4.2.
`COc1ccccc1C1CCN(c2ccc([N+](=O)[O-])c(OC)c2)CC1` gave Casp6 inh -0.4, NSD2 HMT inh 0.1, XiGFP reactiv 0.0, Wnt bcat act 1.9, esBAF inh 55.0* and MITF act 34.5.
Screening Cc1csc(SCc2nc3scc(-c4ccccc4)c3c(=O)[nH]2)n1 returned Casp6 inh 1.4, NSD2 HMT inh 0.1, XiGFP reactiv 0.0, Wnt bcat act -0.6, esBAF inh -2.7 and MITF act 16.4.
Cc1ccc(C(=O)c2cc3ccccc3o2)cc1[N+](=O)[O-] was read as Casp6 inh -1.9, NSD2 HMT inh -4.4, XiGFP reactiv 0.0, Wnt bcat act 14.5, esBAF inh 67.4* and MITF act 52.3.
`O=C(CC(Nc1ccc(Cl)cc1Cl)C(=O)O)c1ccccc1` (centres undefined) gave Casp6 inh 0.0, NSD2 HMT inh 8.4, XiGFP reactiv -0.2, Wnt bcat act -13.1 and MITF act -13.6.
Screening COc1ccccc1C(=O)Nc1cccc(SC)c1 returned NSD2 HMT inh -1.8, Wnt bcat act 23.2 and MITF act 8.8.
COc1ccc(C2CC(c3ccc4ccccc4c3)=NN2C(=O)COC(=O)C2CCC(=O)N2)cc1 (centres undefined) was read as Casp6 inh 3.2, XiGFP reactiv 0.3, Wnt bcat act 45.4* and MITF act 74.7.
Screening Cc1cc(C)c(Nc2ncccc2C(=O)O)c(C)c1 returned Casp6 inh 0.0, NSD2 HMT inh 0.0, XiGFP reactiv 0.0, Wnt bcat act 2.6 and MITF act 8.2.
For c1ccc2c(COn3nnc4ccccc43)cccc2c1 the results were NSD2 HMT inh -4.0, esBAF inh 55.8* and MITF act 64.3.
`c1csc(C2Nc3ccccc3-c3nc4ccccc4n32)c1` (centres undefined) gave NSD2 HMT inh -11.0, XiGFP reactiv 0.0, Wnt bcat act 79.7* and MITF act 36.4.
`COc1ccc(C(=O)CCc2ccccc2)cc1` gave Casp6 inh -5.0, NSD2 HMT inh -4.4, XiGFP reactiv 0.0, Wnt bcat act 13.7, esBAF inh 48.5* and MITF act 98.3*.
`O=C(/C=C/c1cccc2ccccc12)N1CCOCC1` gave Casp6 inh 0.3, NSD2 HMT inh -1.3, XiGFP reactiv 0.4, Wnt bcat act 37.2* and MITF act 46.0.
O=C(O)c1ccc(N/N=C/C2=Cc3ccccc3OC2)cc1 was read as Casp6 inh 12.6, XiGFP reactiv -0.1, Wnt bcat act 41.1*, esBAF inh 80.8* and MITF act 137.7*.
`COc1ccc2c3c(n(C)c2c1)[C@@H](CO)N(C)CC31CN(S(=O)(=O)c2cn(C)cn2)C1` gave XiGFP reactiv 0.2.
Screening Cc1cccc(CCNC(=O)c2cc3ccccn3n2)c1 returned NSD2 HMT inh 1.4.
`O=C(c1ccco1)n1nc(-c2ccccc2)nc1SCc1ccccc1` gave Wnt bcat act 41.4*, esBAF inh 47.4* and MITF act 58.4.
